High-throughput results (PubChem)
Shown are actives, neighbours in structure and some others; about 2.4% of the full set was active somewhere.
NR2E3 ag-1: activates human photoreceptor nuclear receptor NR2E3; Q9Y5X4; GST-NR2E3/biotin-RetCOR TR-FRET, 1536-well; inhibition of corepressor binding, % at 4.78 µM; actives 0.12% (n = 320,000); AID 2300;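 active = percent inhibition above the cutoff of mean plus 3 SD of all tested compounds, set per screening campaign, cut at about 20% in these data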;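 also: 0% = DMSO wells and 100% = biotin wells as full block of FRET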
Target sequence (Q9Y5X4 whole entry, looked up): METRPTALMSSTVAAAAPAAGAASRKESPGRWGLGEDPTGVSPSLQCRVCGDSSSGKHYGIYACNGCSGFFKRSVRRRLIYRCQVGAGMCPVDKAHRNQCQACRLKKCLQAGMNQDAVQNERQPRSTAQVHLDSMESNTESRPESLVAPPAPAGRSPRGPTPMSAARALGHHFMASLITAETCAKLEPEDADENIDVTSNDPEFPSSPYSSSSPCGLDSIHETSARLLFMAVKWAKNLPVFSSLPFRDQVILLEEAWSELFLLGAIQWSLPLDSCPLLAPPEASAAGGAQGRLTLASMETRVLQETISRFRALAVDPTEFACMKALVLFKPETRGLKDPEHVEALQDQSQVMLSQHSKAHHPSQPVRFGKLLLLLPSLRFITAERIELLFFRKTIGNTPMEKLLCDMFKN
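Material: NR2E3–RetCOR corepressor complex / Amount: 1.35 nM GST-NR2E3 / Medium: Tris pH 7.5 / Compound: single nominal compound dose of 4.8 µM / Incubation: 5 h at 4 °C / Technique: TR-FRET, Eu(K)-anti-GST donor, streptavidin-D2 acceptor, ex 340, em 617/671 nm / Read-out basis: percent loss of FRET ratio relative to control wells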
Jurkat NFkB inh: lowers PMA/ionomycin-induced NF-kB signal in Jurkat cells. PMA/ionomycin-induced NF-kB luciferase reporter, luminescence. inhibition, % at 4 µM. actives 0.53% (n = 330,000); in the data active = inhibition above about 50%
MPTP inh: permeability transition pore inhibition. isolated mouse mitochondria, Ca2+ swelling absorbance, 30 min. inhibition, % at 10 µM. actives 1.4% (n = 360,000). AID 602449;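 active = inhibition of 50% or more, scaled per plate between neutral and stimulator controls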;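 also: 0% = DMSO wells given calcium and 100% = 1 mM EGTA wells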
aDG glyco up: alpha-DG glycosylation activation; AID 624168; activation, % at 10 µM; actives 0.22% (n = 360,000); Pro5-aDG cells, alpha-DG glycosylation AlphaScreen (IIH6); 0% Pro5, 100% B10-LARGE cell signal;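 active = activation of at least 8% versus controls, or a plate z-score of at least 8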;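 also: Pro5 are CHO cells carrying HIG-tagged alpha-DG that lacks glycosylation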
NR2E3 ag-2: activates human NR2E3 receptor; Q9Y5X4; CHO-S Gal4-NCOR/VP16-NR2E3 two-hybrid, luciferase; inhibition of corepressor binding, % at 3.98 µM; actives 0.35% (n = 360,000);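 active = inhibition above the mean of all tested compounds plus 3 SD, cut at about 70% in these data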;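 also: 0% = DMSO with NR2E3 transfected cells and 100% = cells lacking NR2E3 construct; higher means lower luciferase signal from less NR2E3 corepressor binding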
697 NFkB inh: lowers PMA/ionomycin-induced NF-kB signal in 697 B cells; 697 B-cell NF-kB luciferase reporter, 16 h; inhibition, % at 4 µM; actives 0.33% (n = 330,000); AID 435022; in the data active = inhibition above about 35%
Jurkat NFkB conf: inhibitors of the PMA/ionomycin-induced NF-kB reporter in Jurkat cells, retest; shares compounds with Jurkat NFkB inh; Jurkat NF-kB luciferase, 16 h; inhibition, % at 4 µM; actives 27% (n = 2,700);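 active = inhibition reaching about 45% at 4 µM in either replicate, limit read from the data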;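 also: plate controls were PMA/ionomycin stimulated DMSO wells for no effect and unstimulated DMSO wells for full effect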
Numbers without * were called inactive.

How did O=c1cc(-c2ccccc2)oc2ccc3ccccc3c12 do in these assays?
MPTP inh: 1; aDG glyco up: 0; NR2E3 ag-2: -89

What do the screens show for `O=C1C(=O)c2ccc(-c3ccccc3)cc2-c2ccccc21`?
NR2E3 ag-1: 8; Jurkat NFkB inh: 53*; MPTP inh: 13; aDG glyco up: -1; NR2E3 ag-2: 6; 697 NFkB inh: 21; Jurkat NFkB conf: 24

How did COc1cc(/C=C2\SC(N3CCC(C)CC3)=NC2=O)ccc1O do in these assays?
NR2E3 ag-1: -1; Jurkat NFkB inh: 61*; MPTP inh: 0; aDG glyco up: 0; NR2E3 ag-2: -26; 697 NFkB inh: 34; Jurkat NFkB conf: 19

What do the screens show for `O=C(NC(=S)Nc1ccc(N2CCCCC2)cc1)c1cccs1`?
NR2E3 ag-1: -3; Jurkat NFkB inh: -172; MPTP inh: 2; aDG glyco up: 0; NR2E3 ag-2: -148; 697 NFkB inh: -106; Jurkat NFkB conf: -108

Results for Cc1cccc(-n2ncc3c(N4CC(C)CC(C)C4)ncnc32)c1 (stereo not given) ?
NR2E3 ag-1: 4; Jurkat NFkB inh: -166; MPTP inh: 2; aDG glyco up: 0; NR2E3 ag-2: -119; 697 NFkB inh: -199; Jurkat NFkB conf: -107

Results for CNc1nc(NCc2ccccc2)c2ccccc2n1 ?
NR2E3 ag-1: 0; Jurkat NFkB inh: 28; MPTP inh: 5; aDG glyco up: 1; NR2E3 ag-2: -25; 697 NFkB inh: -31

How did Cc1ccc(C(=O)Nc2cccc(C(=O)O)c2)cc1 do in these assays?
NR2E3 ag-1: 3; Jurkat NFkB inh: 73*; 697 NFkB inh: 17; Jurkat NFkB conf: 60*

How did CCOc1cc(C(=O)N/N=C/C(Br)=C/c2ccccc2)cc(OCC)c1OCC do in these assays?
NR2E3 ag-1: -3; Jurkat NFkB inh: 58*; MPTP inh: 7; aDG glyco up: 0; NR2E3 ag-2: 4; 697 NFkB inh: -28; Jurkat NFkB conf: 48

Results for Cc1nc2ccccc2c2oc(C(=O)Nc3ccc(C(C)C)cc3)cc12 ?
NR2E3 ag-1: -1; Jurkat NFkB inh: 0; MPTP inh: 12; aDG glyco up: 2; NR2E3 ag-2: 33; 697 NFkB inh: -29

What do the screens show for `COc1cc2c(c(OC)c1OC)-c1ccc(OC)c(=O)cc1[C@@H](N(C)CC#CCO)CC2`?
NR2E3 ag-1: 0; Jurkat NFkB inh: 63*; MPTP inh: 0; aDG glyco up: 0; NR2E3 ag-2: 16; 697 NFkB inh: -244; Jurkat NFkB conf: 62*

Results for Cc1ccc(S(=O)(=O)Nc2ccc(S(=O)(=O)Nc3nccs3)cc2)c([N+](=O)[O-])c1 ?
NR2E3 ag-1: -2; Jurkat NFkB inh: -13; MPTP inh: 0; aDG glyco up: 0; NR2E3 ag-2: -37; 697 NFkB inh: -10

Results for CC(=O)N1c2ccc(S(=O)(=O)N3CCC(C(=O)Nc4ncccc4C)CC3)cc2CC1C (stereo not given) ?
NR2E3 ag-1: 3; Jurkat NFkB inh: 2; MPTP inh: 2; aDG glyco up: 0; NR2E3 ag-2: -17; 697 NFkB inh: -4

How did COC(=O)c1nn(-c2ccc3c(c2)CCN3C(C)=O)cc1O do in these assays?
NR2E3 ag-1: 2; Jurkat NFkB inh: 53*; MPTP inh: -3; aDG glyco up: 0; NR2E3 ag-2: -60; 697 NFkB inh: 10; Jurkat NFkB conf: 67*

Results for COc1ccccc1Cn1c(=O)c2ccccc2n2c(SCc3csc(C)n3)nnc12 ?
NR2E3 ag-1: -1; Jurkat NFkB inh: -11; MPTP inh: 1; aDG glyco up: 0; NR2E3 ag-2: -3; 697 NFkB inh: -1

Results for CCCCOc1ccc(-c2csc(N)n2)cc1[N+](=O)[O-] ?
NR2E3 ag-1: 0; Jurkat NFkB inh: -167; MPTP inh: 2; aDG glyco up: 0; NR2E3 ag-2: -162; 697 NFkB inh: -86; Jurkat NFkB conf: 4

What do the screens show for `CN(C)c1ccc(C(=O)Nc2nc3c(s2)CCCC3)cc1`?
NR2E3 ag-1: 0; Jurkat NFkB inh: -194; MPTP inh: -1; aDG glyco up: 1; NR2E3 ag-2: -98; 697 NFkB inh: -186; Jurkat NFkB conf: -117

What do the screens show for `Cc1cc([N+](=O)[O-])nn1CC(=O)Nc1cccc2nonc12`?
NR2E3 ag-1: -4; Jurkat NFkB inh: 14; MPTP inh: -3; aDG glyco up: -1; NR2E3 ag-2: -24; 697 NFkB inh: 7

What do the screens show for `O=C(COC(=O)c1ccc([N+](=O)[O-])o1)NCCCc1ccccc1`?
Jurkat NFkB inh: 8; MPTP inh: -2; aDG glyco up: 0; NR2E3 ag-2: -9; 697 NFkB inh: 23

Results for O=C(Cc1ccccc1Cl)Nc1cccc(S(=O)(=O)N2CCCCCC2)c1 ?
NR2E3 ag-1: 2; Jurkat NFkB inh: -15; MPTP inh: 2; aDG glyco up: 1; NR2E3 ag-2: -30; 697 NFkB inh: -4

Results for O=C(CSc1nnc(CNC(=O)c2c(F)cccc2F)o1)c1ccccc1 ?
NR2E3 ag-1: 2; Jurkat NFkB inh: -2; MPTP inh: 0; aDG glyco up: 0; NR2E3 ag-2: -25; 697 NFkB inh: -11

Results for CCCS(=O)(=O)N1CCN=C1SCc1cccnc1 ?
NR2E3 ag-1: 5; Jurkat NFkB inh: 7; MPTP inh: 2; aDG glyco up: 0; NR2E3 ag-2: 12; 697 NFkB inh: -7

Results for COc1ccc(CNC(=O)CSc2nnc(NC(=O)c3ccccc3F)s2)cc1 ?
NR2E3 ag-1: 1; Jurkat NFkB inh: -9; MPTP inh: 2; aDG glyco up: 0; NR2E3 ag-2: -19; 697 NFkB inh: -70

Results for COC(=O)C[C@@H]1C=C[C@H](NC(=O)Nc2ccc(OC)cc2)[C@@H](CO)O1 ?
MPTP inh: 2; aDG glyco up: 0

Results for Cc1cccc(N2CCN(C(=O)c3cccc(N4CCCC4=O)c3)C(C)C2)c1 (stereo not given) ?
NR2E3 ag-1: 1; Jurkat NFkB inh: 56*; MPTP inh: 1; aDG glyco up: 0; NR2E3 ag-2: -16; 697 NFkB inh: -14; Jurkat NFkB conf: 17

What do the screens show for `O=C(Nc1ccc(Oc2cccnc2)nc1)c1ccc(C(F)(F)F)cc1`?
NR2E3 ag-1: -2; Jurkat NFkB inh: 50*; MPTP inh: 11; aDG glyco up: 0; NR2E3 ag-2: 6; 697 NFkB inh: -42; Jurkat NFkB conf: 57*
